From ChEMBL document CHEMBL1135575, “Synthesis and structure-activity relationships of 3-aryloxindoles: a new class of calcium-dependent, large conductance potassium (maxi-K) channel openers with neuroprotective properties” (J Med Chem, 2002) come the findings set out here.

“And” between values parts separate entries of the source, which are not always exact repeats. Equal entries are not always repeated.

The nature of series [1]: (§1) Effect on Maxi-K-Mediated outward current in Xenopus laevis oocytes expressing cloned mSlo maxi-K channels at 20 uM. The series is classed as functional, Oocyte. The method in brief:
(§2)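 Two-electrode voltage clamp on Xenopus oocytes expressing cloned mSlo. Steps of 500–750 ms ran from a holding potential of -60 to +140 mV in 20 mV increments, without and with compound at 20 μM in the chamber. Each experiment ended with 10 min of 50 nM iberiotoxin, and that residual current was subtracted. The IbTx-sensitive current is given as % of drug-free control, from at least five oocytes.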

Series [2] can be described thus: as §1. The series is classed as functional, Mus musculus, Oocyte. The method in brief:
as §2

The test system of series [3] is Rattus norvegicus. The series can be described thus: Plasma level concentration after IV administration (4.6 mg/kg) in male rats at 0.25 hours. The series is classed as functional, organism-based. The method in brief:
(§3)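 Male Sprague–Dawley rats (ca. 225 g) got a tail-vein bolus of 2 mL/kg. Three animals per group were killed by CO2 at 0.25 and 2 h. Whole brain and blood were taken. Brain homogenates and plasma were extracted with CH3CN and assayed by HPLC with UV detection at 290 nm. Plasma is given in μg/mL and brain in μg/g wet weight, as mean ± SD.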

Series [4] concerns Rattus norvegicus. Description: Brain level concentration after IV administration (4.6 mg/kg) in male rats at 2 hours. The series is classed as functional, organism-based. In a few lines: as §3
For series [5], the system named is Rattus norvegicus. The series can be described thus: Plasma level concentration after IV administration (4.6 mg/kg) in male rats at 2 hours. The series is classed as functional, organism-based. In a few lines: as §3
The subject of series [6] is Rattus norvegicus. The series can be described thus: Brain level concentration after IV administration (4.6 mg/kg) in male rats at 0.25 hours. The series is classed as functional, organism-based. In a few lines: as §3
Series [7] is described as follows: Effect on Maxi-K mediated outward current in Xenopus laevis oocytes expressing cloned mSlo maxi-K channels at 20 uM. The series is classed as functional, Mus musculus, Oocyte. The method in brief:
as §2

For series [8], the system named is Rattus norvegicus. Description: Neocortical infarct volume after IV administration (2 hr post-MCAO) in 13 rats by method A at the dose 5.0 mg/kg. The series is classed as functional. The method in brief:
(§4)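 Left MCA was permanently occluded by a subtemporal approach in male SHR (240–350 g) under ketamine/xylazine, with temperature kept at 36–38 °C. A single tail-vein bolus was given 2 h after occlusion, in vehicle of 2% DMSO and 98% propylene glycol. At 24 h the brain was perfused with 3% TTC, incubated 30 min at 37 °C and fixed. Neocortical infarct volume (mm3) was measured by planimetry of 2 mm slices and reported as mean (SE) and % reduction versus vehicle.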

The test system of series [9] is Rattus norvegicus. Description: Neocortical infarct volume after IV administration (2 hr post-MCAO) in 13 rats by method A at the dose 10.0 mg/kg. The series is classed as functional. In a few lines: as §4
The species named for series [10] is Rattus norvegicus. Description: Electrically stimulated [3H]glutamate release in hippocampal slices. The series is classed as functional, Hippocampus. In a few lines:
(§5)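 Hippocampal wedges (350 μm) from male Sprague–Dawley rats were washed in Krebs buffer with adenosine deaminase. They were loaded with 5 μCi [3H]-glutamate for 30 min at 37 °C, then superfused and collected as 5 min fractions. Release was evoked by field stimulation (35 mA, 10 Hz, 2 ms pulses, 1 min) at fractions 3 (S1) and 13 (S2). Compound was present from 30 min before S2. Data are S2/S1 ratios, analysed by ANOVA with Newman–Keuls.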

Series [11] relates to Rattus norvegicus. Description: Neocortical infarct volume after IV administration (2 hr post-MCAO) in 13 rats by method A at the dose 1.0 mg/kg. The series is classed as functional. In a few lines:
as §4

Series [12] has as its system Rattus norvegicus. Description: Neocortical infarct volume after IV administration (2 hr post-MCAO) in 9 rats by method A at the dose 0.1 mg/kg. The series is classed as functional. In a few lines: as §4
The test system of series [13] is Rattus norvegicus. Description: Neocortical infarct volume after IV administration (2 hr post-MCAO) in 9 rats by method A at the dose 0.03 mg/kg. The series is classed as functional. In a few lines:
as §4

The subject of series [14] is Rattus norvegicus. The series can be described thus: Neocortical infarct volume after intraperitoneal administration (2 hr post-MCAO) in 11 rats by method B at the dose level 10(mg/kg). The series is classed as functional. In a few lines:
(§6)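 Permanent left MCA occlusion in male SHR (240–350 g) under ketamine/xylazine, at 36–38 °C. Compound was given intraperitoneally 2 h after occlusion in 2% DMSO/98% propylene glycol. At 24 h, infarcts were stained with 3% TTC perfusion, slices were cut at 2 mm, and neocortical infarct volume was measured by planimetry. Results are given as mean (SE) and % reduction versus vehicle from the same study.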

The subject of series [15] is Rattus norvegicus. The series can be described thus: Neocortical infarct volume after intraperitoneal administration (2 hr post-MCAO) in 9 rats by method A at the dose 10 mg/kg.
Series [16] concerns Rattus norvegicus. Description: Neocortical infarct volume after IV administration (2 hr post-MCAO) in 9 rats by method B at the dose 0.1 mg/kg. The series is classed as functional.
The subject of series [17] is Rattus norvegicus. The series can be described thus: Neocortical infarct volume after IV administration (2 hr post-MCAO) in 9 rats by method B at the dose 0.01 mg/kg.
Series [18] has as its system Rattus norvegicus. Description: Neocortical infarct volume after intraperitoneal administration (2 hr post-MCAO) in 11 rats by method B at the dose level 20(mg/kg). The series is classed as functional. The method in brief: as §6
Series [19] is filed under the species Rattus norvegicus. Description: Electrically stimulated [3H]-glutamate release in hippocampal slices. The series is classed as functional, Hippocampus. The method in brief: as §5
The test system of series [20] is Rattus norvegicus. The series can be described thus: Neocortical infarct volume after IV administration (2 hr post-MCAO) in 9 rats by method A at the dose 10.0 mg/kg; Toxic at 10.0% reduction level. The conditions noted are these: in vivo.

`O=C1Nc2cc(C(F)(F)F)ccc2C1(O)c1ccccc1O` (configuration not stated): the Increase in series [1] turned out to be 90%.
Consider `O=C1Nc2cc(C(F)(F)F)ccc2C1(O)c1cc(C(F)(F)F)ccc1O` (configuration not stated), for which the Increase in series [1] turned out to be 130%.
With `COc1ccc(Cl)cc1C1(O)C(=O)Nc2cc(C(F)(F)F)ccc21` (racemic), in series [1], the Increase worked out at 120%.
For the molecule `O=C1Nc2ccccc2C1c1cc(Cl)ccc1O` (configuration not stated), the Increase in [1] was determined as 139%.
Same read-out and setting: then `O=C1Nc2ccc(C(F)(F)F)cc2C1(O)c1cc(Cl)ccc1O` (configuration not stated), with 108%.
Consider `Nc1cc(O)c(C2(O)C(=O)Nc3cc(C(F)(F)F)ccc32)cc1Cl` (configuration not stated), for which the Increase in series [2] stood at 94%.
As for `O=C1Nc2cc(C(F)(F)F)ccc2C1(O)c1cc(Br)ccc1O` (configuration not stated), in series [1], the Increase is reported as 89%.
Turning to `CN1CCN(c2ccc(O)c(C3(O)C(=O)Nc4cc(C(F)(F)F)ccc43)c2)CC1` (configuration not stated), the Increase in [1] was found to be 91%.
On to `O=C1Nc2cc(C(F)(F)F)ccc2C1(O)c1ccc(Cl)cc1O` (configuration not stated), for which the Increase in series [1] was 93%.
The same measure, in the same setting: in the case of `O=C1Nc2cc(C(F)(F)F)ccc2C1(O)c1cccc(Cl)c1O` (configuration not stated) it was 116%; in that of `O=C1Nc2cc(C(F)(F)F)ccc2C1(O)c1ccc(C(F)(F)F)cc1O` (configuration not stated), 108%; in that of `O=C1Nc2ccccc2C1(O)c1cc(Cl)ccc1O` (configuration not stated), 95%.
Consider `COc1ccc(O)c(C2(O)C(=O)Nc3cc(C(F)(F)F)ccc32)c1` (configuration not stated), for which the Increase in series [1] was 81%.
Regarding `O=C1Nc2ccc([N+](=O)[O-])cc2C1(O)c1cc(Cl)ccc1O` (configuration not stated), the Increase in series [1] came to 78%.
Take `COc1ccc(Cl)cc1[C@]1(O)C(=O)Nc2cc(C(F)(F)F)ccc21` (stereo in doubt; (+)-7c): in series [1], the Increase is given as 117%.
For the molecule `COc1ccc(Cl)cc1C1C(=O)Nc2cc(C(F)(F)F)ccc21` (configuration not stated), in series [1], the Increase turned out to be 110%.
As for `O=C1Nc2c(C(F)(F)F)cccc2C1(O)c1cc(Cl)ccc1O` (configuration not stated), in [1], the Increase worked out at 122%.
`Cc1ccc(O)c(C2(O)C(=O)Nc3cc(C(F)(F)F)ccc32)c1` (configuration not stated): in series [1], the Increase is 106%.
On to `O=c1[nH]c2cc(C(F)(F)F)ccc2n1-c1cc(Cl)ccc1O`, for which the Increase in series [1] was found to be 132%.
As to `O=C1Nc2cc(C(F)(F)F)ccc2C1(O)c1cccc(Cl)c1` (configuration not stated), in [1], the Increase amounted to 97%.
Same read-out and setting: then `O=C1Nc2cc(C(F)(F)F)ccc2C1(O)c1cc(Cl)cc(Cl)c1O` (configuration not stated), with 108%; and `O=C1Nc2cc(C(F)(F)F)ccc2C1(O)c1cc(Cl)cc(I)c1O` (configuration not stated), with 124%.
`O=C1Nc2cc(C(F)(F)F)ccc2C1(O)c1cc(-c2ccccc2)ccc1O` (configuration not stated): in [1], the Increase turned out to be 106%.
Turning to `Nc1ccc(C2(O)C(=O)Nc3cc(C(F)(F)F)ccc32)c(O)c1` (configuration not stated), the Increase in series [2] is 92%.
As for `O=C1Nc2cc(C(F)(F)F)ccc2C1(O)c1cc(I)ccc1O` (configuration not stated), the Increase in series [1] came to 107%.
For `O=C1Nc2cc(C(F)(F)F)ccc2C1(O)c1cc(Cl)ccc1O` (racemic) [listing 1 of 2 here], the Concentration came to 1.2 µg/mL in the series on Rattus norvegicus [3], 0.87 µg/g in the series with Rattus norvegicus [4], 0.231 µg/mL with Rattus norvegicus [5] and 1.34 µg/g in the series on Rattus norvegicus [6].
For `O=C1Nc2cc(C(F)(F)F)ccc2C1(O)c1cc(F)ccc1O` (configuration not stated), the Increase in series [1] is 97%.
Still for that read-out and setting: then `Cc1ccc2c(c1)C(O)(c1cc(Cl)ccc1O)C(=O)N2` (configuration not stated), with 100%; and `O=C1Nc2ccc(F)cc2C1(O)c1cc(Cl)ccc1O` (configuration not stated), with 106%; and `O=C1Nc2cc(C(F)(F)F)ccc2C1(O)c1c(O)ccc2ccccc12` (configuration not stated), with 116%.
Consider `O=C1Nc2cc(C(F)(F)F)ccc2C1(O)c1cc(Cl)c(Cl)cc1O` (configuration not stated), for which the Increase in series [1] is recorded as 107%.
On to `O=C1Nc2cc(C(F)(F)F)ccc2[C@@]1(O)c1cc(Cl)ccc1O`, for which the Increase in series [1] is 123%.
For `O=C1Nc2cc(Cl)cc(Cl)c2C1(O)c1cc(Cl)ccc1O` (configuration not stated), the Increase in [1] is recorded as 117%.
`COc1ccc(Cl)cc1C1(O)C(=O)Nc2ccc(C(F)(F)F)cc21` (configuration not stated): the Increase in series [7] is 109%.
As to `O=C1Nc2cc(C(F)(F)F)ccc2C1(O)c1ccccc1` (configuration not stated), in [1], the Increase is listed as 87%.
`O=C1Nc2cc(C(F)(F)F)ccc2C1(O)c1cc(Cl)ccc1O` (single isomer, unassigned; (-)): the Increase in [1] is recorded as 141%.
Turning to `O=C1Nc2cc(C(F)(F)F)cc(C(F)(F)F)c2C1(O)c1cc(Cl)ccc1O` (configuration not stated), the Increase in series [1] came out at 127%.
With `O=C1Nc2cc(C(F)(F)F)ccc2C1(O)c1cc(Cl)ccc1O` (racemic) [listing 2 of 2 here], the Reduction in the series with Rattus norvegicus [8] is 10%; with Rattus norvegicus [9], 4%; in the series on Rattus norvegicus [11], 10%; with Rattus norvegicus [12] it was 4%. The Increase in series [1] is reported as 131%. Further, the Control in the series filed under Rattus norvegicus [10] was 89% and 93%.
With `O=C1Nc2cc(C(F)(F)F)ccc2C1c1cc(Cl)ccc1O` (racemic), the Concentration came to 3.3 µg/mL in the series with Rattus norvegicus [3], 0.23 µg/g in the series with Rattus norvegicus [4], 0.28 µg/mL with Rattus norvegicus [5] and 2.4 µg/g in the series on Rattus norvegicus [6]. Moreover, the Reduction was 18% with Rattus norvegicus [13]; 24% in the series with Rattus norvegicus [14]; 26% with Rattus norvegicus [15]; 4% and 12% in the series on Rattus norvegicus [16]; 9% and 0% and 6% in the series on Rattus norvegicus [12] (0.1 mg/kg); 9% in the series with Rattus norvegicus [18]. For the same molecule, the Increase in the series with Rattus norvegicus [17] is listed as -7%; in series [2], 164%. The molecule further displayed a Control in the series filed under Rattus norvegicus [19] of 71%. The Toxic result with Rattus norvegicus [20] is reported as “Toxic”.
With `COc1ccc(Cl)cc1[C@]1(O)C(=O)Nc2cc(C(F)(F)F)ccc21` (stereo in doubt; (-)-7c), the Increase in series [1] is given as 116%.
In the case of `O=C1Nc2cccc(C(F)(F)F)c2C1(O)c1cc(Cl)ccc1O` (configuration not stated), the Increase in [1] is 127%.
